Assay results reported in ChEMBL document CHEMBL4732238, “Synthesis, biological evaluation, and structure-activity relationships of new tubulin polymerization inhibitors based on 5-amino-1,2,4-triazole scaffold” (Bioorg Med Chem Lett, 2021).
pIC50: −log10 of the molar value.

Legend:
Tubulin = assay: Inhibition of tubulin (unknown origin) polymerization measured every 1 min over 20 mins by fluorescence assay; assay type: protein-complex assay, Homo sapiens
Method in brief: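 Tubulin polymerization at 37 °C in reaction buffer, followed at 340 nm each minute over 20 min; 1% DMSO control. IC50 given as mean of three independent experiments done in quadruplicate.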

PANC-1 [1] = assay: Antiproliferative activity against human PANC-1 cells assessed as cell growth inhibition at 100 uM by MTT assay relative to control; assay type: functional; settings: read-out: GI
Method in brief: (§1)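 Five human lines (MCF-7, HeLa, A549, PC-3, Panc-1) exposed to a single 100 μM concentration. Viability read by MTT. Results expressed as […] versus untreated control cells.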

K562 = assay: Antiproliferative activity against human K562 cells assessed as cell growth inhibition by MTT assay; assay type: functional, cell-based
Tubulin (Homo sapiens) = Tubulin (Homo sapiens) (UniProt P68371+Q9H4B7+P0DPH7+P68366+Q13509+Q71U36+P04350+Q3ZCM7+P07437+P68363+Q9BQE3+Q6PEY2+Q13885+Q9BVA1+Q9BUF5); assay: Inhibition of tubulin (unknown origin) polymerization at 10 uM measured every 1 min over 20 mins by fluorescence assay relative to control; assay type: protein-complex assay
Method in brief: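 Tubulin in reaction buffer incubated at 37 °C with test agent at final 10 μM; control 1% DMSO. Polymerization followed at 340 nm, read every minute over 20 min. Run three times.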

PC-3 = assay: Antiproliferative activity against human PC-3 cells assessed as cell growth inhibition at 100 uM by MTT assay relative to control; assay type: functional; settings: read-out: GI; method in brief: as §1
A549 = assay: Antiproliferative activity against human A549 cells assessed as cell growth inhibition at 100 uM by MTT assay relative to control; assay type: functional; settings: read-out: GI; method in brief: as §1
MCF7 [2] = assay: Antiproliferative activity against human MCF7 cells assessed as cell growth inhibition by MTT assay; assay type: functional, cell-based
Method in brief: (§2)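 MTT antiproliferation readout. […] Mean ± SD from three independent experiments.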

PANC-1 [3] = assay: Antiproliferative activity against human PANC-1 cells assessed as cell growth inhibition by MTT assay; assay type: functional, cell-based; method in brief: as §2
HeLa [4] = assay: Antiproliferative activity against human HeLa cells assessed as cell growth inhibition by MTT assay; assay type: functional, cell-based; method in brief: as §2
HeLa [5] = assay: Antiproliferative activity against human HeLa cells assessed as cell growth inhibition at 100 uM by MTT assay relative to control; assay type: functional; settings: read-out: GI; method in brief: as §1
MCF7 [6] = assay: Antiproliferative activity against human MCF7 cells assessed as cell growth inhibition at 100 uM by MTT assay relative to control; assay type: functional; settings: read-out: GI; method in brief: as §1

SMILES: COc1ccc(C(=O)Cn2nc(-c3cc(OC)c(OC)c(OC)c3)nc2N)cc1
- pIC50 (Tubulin): 5.03
- inhibition of growth at 100 µM (PANC-1 [1]): 57%
- pIC50 (K562): 4.18
- inhibition (Tubulin (Homo sapiens)): 52%
- inhibition of growth at 100 µM (PC-3): 31%
- inhibition of growth at 100 µM (A549): 21%
- pIC50 (MCF7 [2]): 4.39
- pIC50 (PANC-1 [3]): 4.22
- pIC50 (HeLa [4]): 4.28
- inhibition of growth at 100 µM (HeLa [5]): 76%
- inhibition of growth at 100 µM (MCF7 [6]): 73%
